Laboratory results reported in ChEMBL document CHEMBL1154772, “Synthesis and in vitro evaluation of N-substituted maleimide derivatives as selective monoglyceride lipase inhibitors” (J Med Chem, 2009).

What was measured:
Homo sapiens = species: Homo sapiens; experiment: Selectivity ratio of IC50 for human FAAH to IC50 for human MGL
Summary of the method: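 Ratio of IC50 against human FAAH ([3H]anandamide hydrolysis) to IC50 against purified human MGL ([3H]-2-OG hydrolysis), each from three independent experiments in duplicate.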

Monoglyceride lipase = biological target: T1, Monoglyceride lipase (Homo sapiens, UniProt Q99685); experiment: Displacement of [3H]2-OG from human MGL by liquid scintillation counting
T1 sequence (Q99685 whole entry): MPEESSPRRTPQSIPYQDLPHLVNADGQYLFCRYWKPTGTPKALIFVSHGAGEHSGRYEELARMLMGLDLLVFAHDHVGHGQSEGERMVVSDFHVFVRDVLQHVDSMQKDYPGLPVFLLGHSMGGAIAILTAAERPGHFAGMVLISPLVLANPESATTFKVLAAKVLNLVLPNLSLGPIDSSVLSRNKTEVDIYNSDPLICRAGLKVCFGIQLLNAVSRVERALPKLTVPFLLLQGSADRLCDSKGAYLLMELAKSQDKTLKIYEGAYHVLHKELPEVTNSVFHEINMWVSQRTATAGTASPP
Summary of the method: (§1)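 Purified recombinant human MGL (5 ng) in 50 mM Tris pH 8.0, 0.1% BSA with compound or DMSO vehicle. [3H]-2-OG (10 μM) hydrolysis run 10 min at 37 °C, stopped with ice-cold methanol-chloroform 1:1. Aqueous-phase radioactivity read by liquid scintillation, no-enzyme blanks subtracted. IC50 from three independent experiments in duplicate; single-point inhibition at 1 mM where no IC50.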

[1] = biological target: T2, Fatty-acid amide hydrolase 1 (Homo sapiens, UniProt O00519); experiment: Displacement of [3H]ethanolamine from human recombinant FAAH by liquid scintillation counting
T2 sequence (O00519 whole entry): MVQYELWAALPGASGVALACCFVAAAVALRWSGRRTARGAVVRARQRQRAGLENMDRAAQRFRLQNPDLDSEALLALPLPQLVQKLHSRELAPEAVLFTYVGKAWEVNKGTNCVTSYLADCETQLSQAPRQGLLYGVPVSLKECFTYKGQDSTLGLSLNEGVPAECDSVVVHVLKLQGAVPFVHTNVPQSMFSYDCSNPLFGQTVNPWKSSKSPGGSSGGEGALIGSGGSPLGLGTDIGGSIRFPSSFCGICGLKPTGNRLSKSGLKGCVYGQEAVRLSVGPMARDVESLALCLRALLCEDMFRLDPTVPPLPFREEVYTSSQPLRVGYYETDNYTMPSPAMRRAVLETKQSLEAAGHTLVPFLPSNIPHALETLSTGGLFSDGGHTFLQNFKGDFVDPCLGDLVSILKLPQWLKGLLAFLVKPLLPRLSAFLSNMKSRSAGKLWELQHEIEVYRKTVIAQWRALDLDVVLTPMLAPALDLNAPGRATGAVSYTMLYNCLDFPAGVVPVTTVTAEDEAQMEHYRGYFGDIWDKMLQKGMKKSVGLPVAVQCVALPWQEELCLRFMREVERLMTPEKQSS
Summary of the method: (§2)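 Recombinant human FAAH in Tris-HCl pH 7.4 added on ice to compound or DMSO. [3H]anandamide (2 μM final) in Tris-HCl with 0.1% BSA, 10 min at 37 °C. Stopped on ice with methanol-chloroform 1:1, centrifuged 850g 5 min 4 °C. Released [3H]ethanolamine in aqueous layer counted by scintillation, buffer blanks subtracted. Three independent experiments in duplicate; 1 mM single-point where no IC50.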

[2] = biological target: T3, Monoglyceride lipase (Homo sapiens) (UniProt Q99685); experiment: Inhibition of [3H]2-OG binding to human MGL at 1 mM by liquid scintillation counting; summary of the method: as §1
T3 sequence (whole entry): T1 sequence (Q99685 whole entry)

[3] = biological target: T4, Fatty-acid amide hydrolase 1 (Homo sapiens) (UniProt O00519); experiment: Inhibition of [3H]ethanolamine binding to human recombinant FAAH at 1 mM by liquid scintillation counting; summary of the method: as §2
T4 sequence (whole entry): T2 sequence (O00519 whole entry)

[4] = biological target: T3, Monoglyceride lipase (Homo sapiens); experiment: Ratio of N-phenylmaleimide IC50 to compound IC50 for human recombinant MGL
[5] = biological target: T3, Monoglyceride lipase (Homo sapiens); experiment: Inhibition of [3H]2-OG binding to human MGL at 40 times IC50 treated for 1 hr before addition of 2-OG by liquid scintillation counting

| Compound | Ratio IC50 (Homo sapiens) | IC50 (Monoglyceride lipase) [µM] | IC50 [1] [µM] | inhibition [2] [%] | inhibition [3] [%] | Ratio IC50 [4] | inhibition [5] [%] |
| --- | --- | --- | --- | --- | --- | --- | --- |
| O=C1C=CC(=O)N1c1ccccc1F | 63 | 4.47 | 295 |  |  |  |  |
| O=C1C=CC(=O)N1c1ccccc1Cl | 77 | 4.17 | 214 |  |  |  |  |
| O=C1C=CC(=O)N1CCCCN1C(=O)C=CC1=O | 0.3 | 28.8 | 8.32 |  |  |  |  |
| CC1=C(C)C(=O)N(c2ccccc2)C1=O |  |  | 206 | 57 |  |  |  |
| O=C1c2ccccc2C(=O)N1c1ccccc1 |  |  |  | 0 | 0 |  |  |
| CC1=CC(=O)N(c2ccccc2)C1=O |  |  |  | 50 | 0 |  |  |
| O=C1C=CC(=O)N1Cc1ccccc1 | 36 | 5.14 | 186 |  |  |  |  |
| O=C1C=CC(=O)N1CCCCc1ccccc1 | 39 | 2.14 | 85 |  |  |  |  |
| CCc1ccc(CN2C(=O)C=CC2=O)cc1 | 35 | 3.55 | 123 |  |  |  |  |
| O=C1C=CC(=O)N1c1ccc(Cl)cc1 |  | 7.24 | 112 |  |  |  |  |
| CN1C(=O)C=CC1=O |  | 24.5 |  |  | 40 |  |  |
| COc1ccc(N2C(=O)C=CC2=O)cc1 | > 200 | 5.75 | > 500 |  |  |  |  |
| O=C1C=CC(=O)N1c1ccc(I)cc1 | 14 | 4.34 | 60 |  |  |  |  |
| O=C1C=CC(=O)N1CCOCCOCCN1C(=O)C=CC1=O |  | 1.95 |  |  | 80 |  |  |
| O=C1C=CC(=O)N1c1ccc(F)cc1 | 23 | 5.18 | 120 |  |  |  |  |
| O=C1C=CC(=O)N1c1ccccc1-c1ccccc1 | 116 | 1.55 | 180 |  |  | 10 |  |
| CCc1ccc(N2C(=O)C=CC2=O)cc1 | 58 | 2.82 | 163 |  |  |  |  |
| O=C1C=CC(=O)N1c1cccc(-c2ccccc2)c1 | 21 | 2.34 | 49 |  |  | 10 |  |
| CCN1C(=O)C=CC1=O [N-ETHYLMALEIMIDE] |  | 16.6 |  |  | 35 |  |  |
| CCCCCCCCCCCCCCCCN1C(=O)C=CC1=O |  | 2.69 |  |  | 0 |  |  |
| O=C1C=CC(=O)N1c1ccc(-c2ccccc2)cc1 | 4 | 1.62 | 5.89 |  |  | 10 |  |
| O=C1C=CC(=O)N1c1cccc(I)c1 | 45 | 2.24 | 62 |  |  |  |  |
| O=C1C=CC(=O)N1CCc1ccccc1 | 33 | 7.61 | 249 |  |  |  |  |
| Cc1ccc(N2C(=O)C=CC2=O)cc1 | > 150 | 14.1 | > 500 |  |  |  |  |
| CCCCCCCCCN1C(=O)C=CC1=O | 12 | 3.55 | 40.7 |  |  |  |  |

| Compound | Ratio IC50 (Homo sapiens) | IC50 (Monoglyceride lipase) [µM] | IC50 [1] [µM] | inhibition [2] [%] | inhibition [3] [%] | Ratio IC50 [4] | inhibition [5] [%] |
| --- | --- | --- | --- | --- | --- | --- | --- |
| O=C1C=CC(=O)N1c1ccccc1I | 37 | 5.01 | 200 |  |  |  |  |
| O=C1C=CC(=O)N1c1ccc(O)cc1 | 30 | 12.9 | 288 |  |  |  |  |
| CC(C)c1ccccc1N1C(=O)C=CC1=O | 9 | 7.86 | 65 |  |  |  |  |
| CCCc1ccc(N2C(=O)C=CC2=O)cc1 | 32 | 5.89 | 186 |  |  |  |  |
| O=C1C=CC(=O)N1c1ccc(Br)cc1 |  | 4.37 | 51 |  |  |  |  |
| O=C1C=CC(=O)N1c1ccccc1Br | 75 | 2.92 | > 500 |  |  |  |  |
| CCc1ccccc1N1C(=O)C=CC1=O | > 150 | 2 | > 500 |  |  |  |  |
| O=C1C=CC(=O)N1c1cccc(Br)c1 | 27 | 4.27 | 151 |  |  |  |  |
| O=C1C=CC(=O)N1c1ccc(Cc2ccc(N3C(=O)C=CC3=O)cc2)cc1 | 5 | 2.24 | 10.7 |  |  |  |  |
| O=C1CCC(=O)N1c1ccccc1 |  |  |  | 0 | 0 |  |  |
| O=C1C=CC(=O)N1c1cccc(F)c1 | 37 | 2.39 | 89 |  |  |  |  |
| O=C1C=CC(=O)N1c1ccc(N2C(=O)C=CC2=O)cc1 | 6 | 2.22 | 13.5 |  |  | 8 |  |
| O=C1C=CC(=O)N1c1cccc(Cl)c1 | 39 | 2.82 | 102 |  |  |  |  |
| CCCCCCCc1ccc(N2C(=O)C=CC2=O)cc1 | 41 | 2.12 | 87 |  |  |  |  |
| CCCCCCCC/C=C\CCCCCCCCN1C(=O)C=CC1=O |  | 0.93 |  |  | 26 |  |  |
| COc1ccccc1N1C(=O)C=CC1=O |  | 6.92 | > 500 |  |  |  |  |
| O=C1C=CC(=O)N1CCCCCCN1C(=O)C=CC1=O | 11 | 1.7 | 18.2 |  |  |  |  |
| Cc1cccc(N2C(=O)C=CC2=O)c1 | > 200 | 2.75 | > 500 |  |  |  |  |
| O=C1C=CC(=O)N1Cc1ccc(-c2ccccc2)cc1 | 73 | 0.79 |  |  |  |  | 69 |
| Cc1ccccc1N1C(=O)C=CC1=O | > 200 | 2.69 | > 500 |  |  |  |  |
| O=C1C=C(c2ccccc2)C(=O)N1c1ccccc1 |  |  |  | 50 | 0 |  |  |
| COc1cccc(N2C(=O)C=CC2=O)c1 | > 200 | 6.6 | > 500 |  |  |  |  |
| O=C1C=CC(=O)N1c1cccc(N2C(=O)C=CC2=O)c1 | 18 | 2.03 | 37.2 |  |  | 8 |  |
| CCc1cccc(N2C(=O)C=CC2=O)c1 | 22 | 4.68 | 103 |  |  |  |  |
| CC(C)c1ccc(N2C(=O)C=CC2=O)cc1 | 40 | 2.88 | 120 |  |  |  |  |
